# In ChEMBL document CHEMBL1130156, “Evolution of the Dmt-Tic pharmacophore: N-terminal methylated derivatives with extraordinary delta opioid antagonist activity” (J Med Chem, 1997):
# Activity calls are given as the source filed them. No cut-off for these calls is given here. Where a SMILES comes first, the peptide text is derived from it. [ ]: non-standard residue; d: D form. ξ: configuration not given here. Dmt = Cc1cc(O)cc(C)c1C[C@H](N)C(=O)O; NMeY = CN[CH](Cc1ccc(O)cc1)C(=O)O; Tic = O=C(O)[CH]1Cc2ccccc2CN1; ξTic = O=C(O)C1Cc2ccccc2CN1
# Key:
# [1] = target: Opioid receptors; mu & delta (Rattus norvegicus) (UniProt P33533+P33535); test: Ratio of the affinity for delta and mu opioid receptors (Ki mu/Ki delta) shows delta opioid receptor selectivity; type: protein assay
# Opioid receptors; mu & delta (Rattus norvegicus), sequence (P33533 whole entry, looked up): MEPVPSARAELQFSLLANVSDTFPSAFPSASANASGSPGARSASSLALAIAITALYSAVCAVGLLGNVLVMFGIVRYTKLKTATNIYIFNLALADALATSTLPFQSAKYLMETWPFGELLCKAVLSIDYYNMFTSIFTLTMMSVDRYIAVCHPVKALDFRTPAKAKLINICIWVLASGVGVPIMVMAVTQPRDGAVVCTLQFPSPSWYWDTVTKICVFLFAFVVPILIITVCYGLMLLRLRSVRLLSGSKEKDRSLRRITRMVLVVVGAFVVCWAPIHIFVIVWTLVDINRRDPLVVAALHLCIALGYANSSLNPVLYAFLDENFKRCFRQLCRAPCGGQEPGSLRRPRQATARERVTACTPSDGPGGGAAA
# Opioid receptors; mu & delta (Rattus norvegicus), sequence (P33535 whole entry, looked up): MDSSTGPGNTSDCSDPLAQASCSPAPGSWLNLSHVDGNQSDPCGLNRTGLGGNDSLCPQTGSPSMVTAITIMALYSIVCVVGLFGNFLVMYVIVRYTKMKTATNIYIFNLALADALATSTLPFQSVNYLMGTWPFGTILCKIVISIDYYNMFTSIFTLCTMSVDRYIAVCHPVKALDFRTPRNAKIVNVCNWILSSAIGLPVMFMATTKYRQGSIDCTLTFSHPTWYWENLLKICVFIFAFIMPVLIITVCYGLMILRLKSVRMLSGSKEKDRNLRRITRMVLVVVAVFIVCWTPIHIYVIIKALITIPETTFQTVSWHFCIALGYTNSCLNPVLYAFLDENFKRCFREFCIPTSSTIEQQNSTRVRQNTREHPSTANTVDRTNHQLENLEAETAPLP
# [2] = target: T1, Delta-type opioid receptor (Rattus norvegicus, UniProt P33533); test: Binding affinity for Opioid receptor delta 1 by displacement of [3H]- DPDPE
# T1 sequence (P33533 whole entry): as the sequence (P33533 whole entry, looked up) above
# Method in brief: (§1)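 Rat brain (Sprague–Dawley, minus cerebellum) synaptosomal membranes, preincubated to strip endogenous opioids. Equilibrium displacement of [3H]DPDPE (δ) or [3H]DAGO (μ); nonspecific binding defined with 2 μM unlabeled ligand. Peptides spanned 3–4 log units.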
# Mu-type opioid receptor [3] = target: Mu-type opioid receptor (Rattus norvegicus, UniProt P33535); test: Binding affinity for Opioid receptor mu 1 by displacement of [3H]- DAGO
# Mu-type opioid receptor (Rattus norvegicus, UniProt P33535), sequence (P33535 whole entry): as the sequence (P33535 whole entry, looked up) above
# Method in brief: as §1, with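 “units. Duplicates, ≥3 membrane preparations; Ki by Cheng–Prusoff; mean ± SEM, n = independent preparations.” for “units.”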
# [4] = target: Delta-type opioid receptor (Mus musculus, UniProt P32300); test: Antagonist activity against Opioid receptor delta 1 in mouse vas deferens assay
# Delta-type opioid receptor (Mus musculus, UniProt P32300), sequence (P32300 whole entry): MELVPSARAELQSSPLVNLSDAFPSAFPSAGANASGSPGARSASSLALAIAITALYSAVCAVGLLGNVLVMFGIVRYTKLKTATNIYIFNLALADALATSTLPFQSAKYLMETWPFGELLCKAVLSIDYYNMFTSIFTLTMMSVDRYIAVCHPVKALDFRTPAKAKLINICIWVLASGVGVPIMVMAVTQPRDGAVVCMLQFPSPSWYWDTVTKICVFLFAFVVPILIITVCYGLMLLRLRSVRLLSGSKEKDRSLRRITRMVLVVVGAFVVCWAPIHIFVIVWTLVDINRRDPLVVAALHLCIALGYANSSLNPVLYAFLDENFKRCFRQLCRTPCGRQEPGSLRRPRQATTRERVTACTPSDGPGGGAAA
# Mu-type opioid receptor [5] = target: T2, Mu-type opioid receptor (Cavia porcellus, UniProt P97266); test: Inhibitory activity against Opioid receptor mu 1 in an in vitro guinea pig ileum assay; '-' indicates inactive; type: tissue-based
# T2 sequence (P97266 whole entry): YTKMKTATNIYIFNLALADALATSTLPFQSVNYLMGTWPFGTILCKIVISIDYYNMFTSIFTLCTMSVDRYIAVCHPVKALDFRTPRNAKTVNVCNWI
# [6] = test system: Delta-type opioid receptor; test: GPI/MVD ratio is based on Ke (antilog of pA2 value of antagonistic activity of compound for delta opioid receptor) and IC50 values; type: functional
# Mu-type opioid receptor [7] = target: T2, Mu-type opioid receptor; test: Antagonist activity against Opioid receptor mu 1 iin a guinea pig ileum assay
# Mu-type opioid receptor [8] = target: T2, Mu-type opioid receptor; test: Inhibitory activity against Opioid receptor mu 1 in an in vitro guinea pig ileum assay; type: tissue-based
# [9] = target: Mu-type opioid receptor (Cavia porcellus) (UniProt P97266); test: Antagonist activity against Opioid receptor mu 1 in guinea pig ileum assay; '-' indicates inactive; type: functional, tissue-based
# Mu-type opioid receptor (Cavia porcellus), sequence (P97266 whole entry): as above
# Method in brief: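 Electrically stimulated mouse vas deferens or guinea pig ileum strips in Krebs' solution; agonist concentration–response curves run without and with rising antagonist concentrations; pA2 by Schild (Arunlakshana–Schild) analysis.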
# [10] = target: Delta-type opioid receptor (Mus musculus) (UniProt P32300); details: Vas deferens
# Delta-type opioid receptor (Mus musculus), sequence (P32300 whole entry): as the sequence (P32300 whole entry) above
# [11] = target: Delta-type opioid receptor (Mus musculus) (UniProt P32300); details: Vas deferens; remark: listed apart in the source
# [12] = target: T1, Delta-type opioid receptor; test: Agonist activity for Opioid receptor delta 1; type: functional
# [13] = target: Mu-type opioid receptor (Cavia porcellus) (UniProt P97266); details: Ileum
SMILES,Ratio [1],Ki [2],Ki (Mu-type opioid receptor [3]),Kb [4],Ratio [6],IC50 (Mu-type opioid receptor [8]),pA2 [9],other results
CN[C@H](Cc1c(C)cc(O)cc1C)C(=O)N1Cc2ccccc2C[C@H]1C(=O)N[C@@H](C)C(=O)O,181,106 nM,19200 nM,,,,,
Cc1cc(O)cc(C)c1C[C@@H](C(=O)N1Cc2ccccc2C[C@H]1C(=O)N[C@@H](C)C(=O)O)N(C)C,20000,0.0755 nM,1520 nM,0.251 nM,7180,,,IC50 (Mu-type opioid receptor [5]): Not Active; Kb (Mu-type opioid receptor [7]): 1580 nM
CNC(Cc1ccc(O)cc1)C(=O)N1Cc2ccccc2CC1C(=O)O (centres undefined) (H-[NMeY]-[Tic]-OH; configuration not given here),166,74.7 nM,12400 nM,,,,,
Cc1cc(O)cc(C)c1C[C@H](N)C(=O)N1Cc2ccccc2C[C@H]1C(=O)N[C@@H](C)C(=O)O,,,,,,> 10000 nM,,
Cc1cc(O)cc(C)c1C[C@H](N)C(=O)N1Cc2ccccc2C[C@H]1C(=O)O,,,,,,> 10000 nM,inactive,pA2 [10]: 8.2
Cc1cc(O)cc(C)c1C[C@H](N)C(=O)N1Cc2ccccc2C[C@H]1C(=O)NC(C)C(=O)O (some centres undefined),20400,,,,> 2500,,inactive,pA2 [10]: 8.4
Cc1cc(O)cc(C)c1C[C@@H](N)C(=O)N1Cc2ccccc2C[C@H]1C(=O)N[C@@H](C)C(=O)O,197,13 nM,2560 nM,,> 88,> 10000 nM,inactive,pA2 [10]: 6.9
CN[C@H](Cc1c(C)cc(O)cc1C)C(=O)N1Cc2ccccc2CC1C(N)=O (some centres undefined),119,11.2 nM,1330 nM,,,,inactive,IC50 (Mu-type opioid receptor [5]): Not Active; pA2 [11]: inactive
CC(C)[C@H](NC(=O)[C@H](CC(=O)O)NC(=O)[C@H](Cc1ccccc1)NC(=O)[C@@H](C)NC(=O)[C@@H](N)Cc1ccc(O)cc1)C(=O)N[C@H](C(=O)NCC(N)=O)C(C)C [DELTORPHIN C],,,,,,,,IC50 [12]: 0.54 nM
Cc1cc(O)cc(C)c1C[C@@H](C(=O)N1Cc2ccccc2CC1C(=O)O)N(C)C (some centres undefined),20600,0.118 nM,2440 nM,0.398 nM,5640,,,IC50 (Mu-type opioid receptor [5]): Not Active; Kb (Mu-type opioid receptor [7]): 1580 nM
"Cc1cc(O)cc(C)c1CC(N)C(=O)N1Cc2ccccc2C[C@H]1C(=O)O (single isomer, unassigned)",,,11000 nM,,,,inactive,IC50 (Mu-type opioid receptor [5]): Not Active; pA2 [11]: inactive
Cc1cc(O)cc(C)c1C[C@H](N)C(=O)N1Cc2ccccc2CC1C(N)=O (some centres undefined) (H-[Dmt]-[ξTic]-NH2),,1.22 nM,,,,,,
N[C@@H](Cc1ccc(O)cc1)C(=O)N1Cc2ccccc2C[C@H]1C(=O)O (H-Tyr-[Tic]-OH),148,192 nM,28400 nM,,,,,
CN[C@@H](Cc1c(C)cc(O)cc1C)C(=O)N1Cc2ccccc2CC1C(N)=O (some centres undefined),2490,0.383 nM,955 nM,2.51 nM,> 4550,> 10000 nM,,
CN[C@@H](Cc1c(C)cc(O)cc1C)C(=O)N1Cc2ccccc2C[C@H]1C(=O)N[C@@H](C)C(=O)O,43000,0.136 nM,5850 nM,1.58 nM,> 7100,> 10000 nM,inactive,
Cc1cc(O)cc(C)c1CC(C)C(=O)N1Cc2ccccc2CC1C(=O)O (centres undefined),55,1300 nM,71400 nM,,,,,
Cc1cc(O)cc(C)c1C[C@@H](C(=O)N1Cc2ccccc2CC1C(N)=O)N(C)C (some centres undefined),1660,0.309 nM,511 nM,0.126 nM,4500,,,IC50 (Mu-type opioid receptor [5]): Not Active; Kb (Mu-type opioid receptor [7]): 501 nM
Oc1ccc2c3c1O[C@H]1c4[nH]c5ccccc5c4C[C@@]4(O)[C@@H](C2)N(CC2CC2)CC[C@]314 [NALTRINDOLE],,,,,76,,,IC50 (Mu-type opioid receptor [5]): Not Active; pA2 [13]: 7.3; pA2 [10]: 9.2
Cc1cc(O)cc(C)c1C[C@H](C(=O)N1Cc2ccccc2CC1C(=O)O)N(C)C (some centres undefined),2280,5.74 nM,13100 nM,2.51 nM,> 4200,> 10000 nM,inactive,
CN[C@H](Cc1c(C)cc(O)cc1C)C(=O)N1Cc2ccccc2CC1C(=O)O (some centres undefined),628,3.19 nM,2000 nM,158 nM,> 71,> 10000 nM,inactive,
CN[C@@H](Cc1c(C)cc(O)cc1C)C(=O)N1Cc2ccccc2CC1C(=O)O (some centres undefined),1870,0.203 nM,379 nM,3.16 nM,> 3570,> 10000 nM,inactive,
CN(C)[C@@H](Cc1ccc(O)cc1)C(=O)N1Cc2ccccc2CC1C(=O)O (some centres undefined),265,43.5 nM,11500 nM,,,,,
Cc1cc(O)cc(C)c1C[C@H](C(=O)N1Cc2ccccc2C[C@H]1C(=O)N[C@@H](C)C(=O)O)N(C)C,176,108 nM,19000 nM,,,,,
